# Experimental data of several laboratories.
# Each line is one published result; the experiments were not run side by side.
# Target: Serine/threonine-protein kinase 4 (STK4, Homo sapiens, UniProt Q13043)
# Sequence (Q13043 1-487, as in one of the studies): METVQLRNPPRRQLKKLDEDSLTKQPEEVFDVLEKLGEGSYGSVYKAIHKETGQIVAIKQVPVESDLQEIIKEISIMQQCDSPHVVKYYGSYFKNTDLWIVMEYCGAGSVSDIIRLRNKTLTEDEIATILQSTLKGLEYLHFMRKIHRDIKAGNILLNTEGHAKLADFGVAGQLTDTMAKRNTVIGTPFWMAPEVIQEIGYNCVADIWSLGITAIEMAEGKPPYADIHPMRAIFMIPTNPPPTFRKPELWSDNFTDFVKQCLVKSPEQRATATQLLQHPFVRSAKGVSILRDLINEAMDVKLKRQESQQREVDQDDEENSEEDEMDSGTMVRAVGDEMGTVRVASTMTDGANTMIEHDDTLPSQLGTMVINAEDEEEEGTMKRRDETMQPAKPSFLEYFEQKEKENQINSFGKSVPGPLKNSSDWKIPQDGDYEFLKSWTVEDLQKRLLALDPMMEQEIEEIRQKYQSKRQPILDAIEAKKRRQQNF
SMILES,read-out,action,technique,tested at,measurement,result
Cn1c2c(c3ccc(Cl)c(Cl)c31)C(C#N)C(C)(C)NC2=O (centres unmarked),thermal stability,,DSF,10 µM,ΔTm,-0.4 °C
Cc1nccc(COC(=O)N2C[C@@H]3[C@@H](CNC(=O)c4ccc5[nH]nnc5c4)[C@@H]3C2)n1,cell-free assay,,competition with immobilised ligand,1 µM,remaining binding,100%
CS(=O)(=O)CCNCc1ccc(-c2ccc3ncnc(Nc4ccc(OCc5cccc(F)c5)c(Cl)c4)c3c2)o1,cell-free assay,,,0.5 µM,remaining signal,99.4%
COc1cccc2c(NCc3ccccc3)nc(-n3c(N)nc4ccccc43)nc12,target engagement in cells,inhibitor,chemoproteomics,20 mM,inhibition,6.2%
Nc1cnc(N2CCc3cc(S(=O)(=O)Nc4c(F)cc(Cl)cc4F)cc(N4CCCC4=O)c32)nc1,cell-free assay,,competition with immobilised ligand,1 µM,remaining binding,100%
Cn1c2c(c3ccc(Cl)c(Cl)c31)C(C#N)C1(CCOCC1)NC2=O (centres unmarked),thermal stability,,DSF,10 µM,ΔTm,-0.4 °C
C[C@@H]1CCN(C(=O)CC#N)C[C@@H]1N(C)c1ncnc2[nH]ccc12,cell-free assay,inhibitor,,0.5 µM,remaining signal,95.5%
COc1cc2ncnc(Nc3ccc(Oc4ccccc4)c(C)c3C)c2cc1OC,enzyme activity,inhibitor,,1 µM,inhibition,-7%
c1ccc(CNc2nc(N3CCOc4ccccc43)nc3c2CCCC3)cc1,target engagement in cells,inhibitor,chemoproteomics,20 mM,inhibition,1.2%
O=C(Nc1cnn(-c2csc(C(=O)NC3COC3)c2)c1)Nc1c(F)cccc1Cl,enzyme activity,inhibitor,,5 µM,remaining activity,96.6%
CC(C)(C)c1nc2c(s1)c1nc(N)ncc1c1ccc(NS(=O)(=O)c3c(F)cccc3F)c(F)c12,enzyme activity,inhibitor,radiometric,1 µM,remaining activity,86%
CNC(=O)c1cc(Oc2ccc(NC(=O)Nc3ccc(Cl)c(C(F)(F)F)c3)cc2)ccn1,enzyme activity,inhibitor,,0.3 µM,inhibition,-7%
Cn1nc(C(=O)NCc2ccc(C(=O)O)cc2)cc1-c1ccc2[nH]ccc2c1,cell-free assay,,competition with immobilised ligand,0.1 µM,remaining binding,80%
CN1CCC2(CC1)NC(=O)c1c(c3ccc(Cl)c(Cl)c3n1C)C2C#N (racemic),thermal stability,,DSF,10 µM,ΔTm,0 °C
Cc1cc(NC(=O)c2cccc3cc(-c4cccc5[nH]nc(N)c45)ccc23)ccc1F,enzyme activity,inhibitor,,0.1 µM,activity vs control,104%
O=C(N1CCS(=O)(=O)CC1)N1C[C@H](c2ccc(OC(F)(F)F)cc2)C[C@H](c2nc(C3CC3)no2)C1,cell-free assay,,competition with immobilised ligand,1 µM,remaining binding,100%
Cc1ccc(Nc2nccc(N(C)c3ccc4c(C)n(C)nc4c3)n2)cc1S(N)(=O)=O,enzyme activity,inhibitor,,10 µM,inhibition,3%
Cc1cc(-n2nc(Cc3cc(F)cc(C(F)(F)F)c3)nc2C)ccc1C(N)=O,cell-free assay,,competition with immobilised ligand,1 µM,remaining binding,100%
CC(C)(O)[C@H]1CC[C@H](Nc2ccc3ncc(-c4cccc(C(F)(F)F)c4)n3n2)CC1,enzyme activity,inhibitor,,1 µM,remaining activity,90.8%
CN1CC(Oc2cnc(C#N)cc2-c2ccn3nc(NC(=O)C4CC4)cc3c2)C1,enzyme activity,inhibitor,,1 µM,inhibition,-5%
Cn1c2c(c3ccccc31)C(C#N)C(C)(C)NC2=O (centres unmarked),thermal stability,,DSF,10 µM,ΔTm,0.2 °C
COc1ccc2cc(OCC3(C(=O)O)CN(C(=O)c4ccc(F)cc4)C3)ccc2c1,cell-free assay,,competition with immobilised ligand,1 µM,remaining binding,100%
Cn1c2c(Cl)c(Cl)ccc2c2cc[nH]c(=O)c21,thermal stability,,DSF,10 µM,ΔTm,0.8 °C
N#CCCc1ccc2c(c1)-c1[nH]c3ccc([N+](=O)[O-])cc3c1CC(=O)N2,cell-free assay,,,0.5 µM,remaining signal,30.9%
CC(=O)C1=C(C)N(c2cccc(C(F)(F)F)c2)C(=O)N[C@@H]1c1ccc(C#N)nc1,cell-free assay,,competition with immobilised ligand,1 µM,remaining binding,97.5%
COc1cc(Cl)c(C(=O)N[C@@H](CN[C@H]2CC[C@@H](N)CC2)Cc2ccc(C#N)cc2)cc1-c1ccc(CN[C@H](C)c2ccc(C)cc2)o1,enzyme activity,inhibitor,,1 µM,remaining activity,102%
O=C(Nc1ccc(Oc2ccc(F)cc2)cc1)N1CCc2ncccc2[C@H]1c1ccc(F)cc1,cell-free assay,,competition with immobilised ligand,1 µM,remaining binding,99%
Cc1sc(C(=O)NC2COC2)cc1-n1cc(NC(=O)Nc2c(F)cccc2Cl)cn1,enzyme activity,inhibitor,,10 µM,remaining activity,107%
Cc1ccc(C(=O)Nc2ccc(CN3CCN(C)CC3)c(C(F)(F)F)c2)cc1C#Cc1cnc2cccnn12,enzyme activity,inhibitor,,23.5 nM,remaining activity,100%
